Test results published in ChEMBL document CHEMBL1157438, “Maleimide and maleic anhydride derivatives from the mycelia of Antrodia cinnamomea and their nitric oxide inhibitory activities in macrophages” (2008).

Legend:
RAW264.7 [1] = assay: Cell viability of LPS-stimulated mouse RAW264.7 cells after 24 hrs by MTT assay; format: functional; set-up: concentration or dose not given beside the values
In short: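 Cells cultured as for the nitrite assay (DMEM/10% FBS, medium renewed at 24 h) and exposed to compounds at 0–20 µg/mL plus LPS 1 µg/mL for 24 h. MTT (5 mg/mL stock in PBS, 10 µL per 100 µL culture) added for 4 h at 37 °C, formazan dissolved in DMSO, read at 550 nm; untreated cells set as 100%. Mean ± SD, three experiments in triplicate.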

RAW264.7 [2] = assay: Antiinflammatory activity in mouse RAW264.7 cells assessed as inhibition of LPS-induced NO production by measuring nitrite level after 24 hrs; format: functional
In short: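 RAW264.7 cells in DMEM with 10% heat-inactivated FBS, 37 °C, 5% CO2, 96-well; medium renewed after 24 h, then compounds (0, 1, 5, 10 or 20 µg/mL) added with LPS 1 µg/mL for 24 h. Supernatant mixed 1:1 with Griess reagent, 10 min room temperature, nitrite read at 540 nm. Mean ± SD of three experiments, each in triplicate.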

`CC(C)=CCOc1ccc(C2=C(CC(C)C)C(=O)OC2=O)cc1` was tested, and the Activity (RAW264.7 [1]) was 67.9% and the Activity (RAW264.7 [2]) was 20.8 µM.

In the case of `CC(C)=CCOc1ccc(C2=C(CC(C)C)C(=O)NC2=O)cc1`, the Activity (RAW264.7 [1]) is reported as 69.1% and the Activity (RAW264.7 [2]) is reported as 10.6 µM.

For `CC(C)=CCOc1ccc(C2=C(CC(C)C)C(=O)N(O)C2=O)cc1`, the Activity (RAW264.7 [1]) was 86.8% and the Activity (RAW264.7 [2]) was 18.3 µM.

`CC(C)CC1=C(c2ccc(O)cc2)C(=O)N(O)C1=O` [ANTROCINNAMOMIN B] gave an Activity (RAW264.7 [1]) of 82.2% and an Activity (RAW264.7 [2]) of 18 µM.

Work on `CC(C)CC1=C(c2ccc(O)cc2)C(=O)OC1=O` [ANTROCINNAMOMIN C] yielded an Activity (RAW264.7 [1]) of 76.3% and an Activity (RAW264.7 [2]) of 21.8 µM.

With `CC(C)=CCOc1ccc(C2=C(CC(C)C)C(O)OC2=O)cc1` (centres undefined) [ANTROCINNAMOMIN D] the Activity (RAW264.7 [1]) was 88.2% and the Activity (RAW264.7 [2]) was 20 µM.

With `CC(=O)ON1C(=O)C(CC(C)C)=C(c2ccc(OCC=C(C)C)cc2)C1=O` [ANTROCINNAMOMINS A] the Activity (RAW264.7 [1]) was 91.1% and the Activity (RAW264.7 [2]) was 12.5 µM.
